This is an account of results in ChEMBL document CHEMBL1152677, “Combretastatin-like chalcones as inhibitors of microtubule polymerisation. Part 2: Structure-based discovery of alpha-aryl chalcones” (Bioorg Med Chem, 2009).

Some results are limits rather than exact numbers.

Test [1] relates to K562. The test is described as follows: Antiproliferative activity against human K562 cells after 5 days by MTT assay. Format: functional, cell-based. The conditions noted are these: K562, 120 h. The essentials: (§1)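 Cells at about 2000 cells/mL (set by doubling time) in RPMI with 10% v/v FCS; compound from DMSO stock, seven twofold serial dilutions plus drug-free control, triplicate wells, 37 °C 5% CO2 for 5 days. MTT (3 mg/mL in PBS) added for 3 h, formazan dissolved in DMSO, OD read at 540 and 690 nm; IC50 derived graphically as percentage of control growth.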

The nature of test [2]: Inhibition of tubulin assembly by spectrophotometry. In outline: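 Tubulin (10–15 μM stock) in 0.1 M Mes, 1 mM EGTA, 0.5 mM MgCl2, pH 6.6, with GTP, compound in DMSO, assembled on cold at 0 °C then moved to 37 °C. Absorbance at 350 nm followed for 30 min against drug/GTP buffer blanks; change in optical density relative to untreated control gives IC50 for assembly inhibition.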

For test [3], the system named is K562. Put plainly: Cytotoxicity against human K562 cells. It is filed as functional, cell-based. The essentials: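 K562 cells in RPMI with 10% v/v FCS, at about 2000 cells/mL. Drug in DMSO was serially diluted twofold to give seven concentrations, plus a drug-free control. Cells were plated in triplicate and incubated 5 days at 37 °C, 5% CO2. MTT (3 mg/mL stock) was added for 3 h, formazan dissolved in DMSO, and OD read at 540 and 690 nm. IC50 was found graphically as percent of control growth.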

The nature of test [4]: Displacement of [3H]colchicine from tubulin.
The subject of the next test is A2780. Put plainly: Antiproliferative activity against human A2780 cells after 5 days by MTT assay. The following applies: A2780, 120 h. It is filed as functional, cell-based. In outline: as §1
A general note: Tetrazolium dyes change colour on reduction, which living cells bring about.

Another test concerns L1210. Put plainly: Antiproliferative activity against mouse L1210 cells after 5 days by MTT assay. It is filed as functional, cell-based. The conditions noted are these: L1210, 120 h. The essentials:
as §1

The test system of test [5] is K562. Put plainly: Cell cycle arrest in human K562 cells assessed as accumulation at G0/G1 phase at 10 uL after overnight incubation by propidium iodide staining-based flow cytometry. Format: functional. In outline:
(§2)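 Fixed in cold 1:1 acetone:ethanol, washed in PBS, RNAse treated (37 °C, 15 min), stained with propidium iodide 50 µg/mL; DNA content read by flow cytometry, argon laser excitation 488 nm; percentage of cells per phase versus untreated control.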

The next test concerns P388. The test is described as follows: Antiproliferative activity against mouse P388 cells after 5 days by MTT assay. Format: functional, cell-based. The conditions noted are these: P388, 120 h. In outline: as §1
For test [6], the system named is K562. Put plainly: Cell cycle arrest in human K562 cells assessed as accumulation at G2/M phase at 10 uL after overnight incubation by propidium iodide staining-based flow cytometry. It is filed as functional. The essentials:
as §2
In general terms: In flow cytometry, cells or beads pass a laser one at a time.

The next test concerns A549. Put plainly: Antiproliferative activity against human A549 cells after 5 days by MTT assay. Format: functional, cell-based. The conditions noted are these: A549, 120 h. In outline: as §1
Test [7] relates to K562. The test is described as follows: Cell cycle arrest in human K562 cells assessed as accumulation at S phase at 10 uL after overnight incubation by propidium iodide staining-based flow cytometry. Format: functional. The essentials:
as §2

Test [8] in a line: Inhibition of tubulin assembly by turbidimetry assay.

A word on the IC50: it is the concentration that gives 50% inhibition.

In the test with K562 [1], `COc1ccc(/C=C(/C(=O)c2cc(OC)c(OC)c(OC)c2)c2ccc(OC)cc2)cc1` came in with an IC50 of 40 nM.
`COc1ccc(C(=Cc2ccccc2)C(=O)c2cc(OC)c(OC)c(OC)c2)cc1`: the IC50 in the test on K562 [1] was determined as 4920 nM.
Same read-out and setting: the value for `COc1ccc(C=C(C(=O)c2cc(OC)c(OC)c(OC)c2)c2ccccc2)cc1[N+](=O)[O-]` was greater than 10000 nM.
The compound `COc1ccc(/C=C(/C(=O)c2cc(OC)c(OC)c(OC)c2)c2ccc(OC)cc2OC)cc1` came in with an IC50 with K562 [1] of 90 nM.
For the compound `COc1ccc(C(=Cc2ccc(OC)c(F)c2)C(=O)c2cc(OC)c(OC)c(OC)c2)cc1`, the IC50 in test [2] is 4200 nM; in the test on K562 [1] it was 450 nM.
`COc1ccc(C=C(C(=O)c2cc(OC)c(OC)c(OC)c2)c2ccc(C)cc2)cc1F`: the IC50 worked out at 4400 nM in [2] and 570 nM in the test with K562 [1].
On to `COc1ccc(/C=C\c2cc(OC)c(OC)c(OC)c2)cc1O` [COMBRETASTATIN A4], for which the IC50 with K562 [3] stood at 1.4 nM; in [2] it was 3700 nM; in the test on K562 [1] it was 3.2 nM; with A2780 it was 1.9 nM; in the test on L1210, 2.3 nM; in the test on P388, 3.1 nM. Further, the IC50 in the test with A549 amounted to 7.8 nM. For the same compound, the Activity is 92% in test [4], 14% in the test on K562 [5], 62.7% with K562 [6] and 23.3% in the test on K562 [7].
Consider `COc1ccc(/C=C(/C(=O)c2cc(OC)c(OC)c(OC)c2)c2ccccc2O)cc1O`, for which the IC50 in test [2] was found to be 5500 nM; with K562 [1], 49 nM; with A2780, 34 nM; with L1210 it was 36 nM; in the test with P388 it was 28 nM; with A549, 50 nM. In addition, the Activity in the test on K562 [5] stood at 6.5%; with K562 [6], 75.4%; in the test with K562 [7], 18.1%.
In the test with K562 [1], `COc1ccc(C=C(C(=O)c2cc(OC)c(OC)c(OC)c2)c2ccc(OC)cc2)cc1` returned an IC50 of 500 nM.
In turn, `COc1ccc(/C=C(/C(=O)c2cc(OC)c(OC)c(OC)c2)c2ccc(N(C)C)cc2)cc1` showed an IC50 with K562 [1] of 150 nM.
As for `COc1ccc(/C=C(\C)C(=O)c2cc(OC)c(OC)c(OC)c2)cc1O`, the IC50 in [2] was 3300 nM; with K562 [1], 4.4 nM; in the test on A2780 it was 1.8 nM; in the test on L1210, 11 nM; in the test on P388, 26 nM; in the test with A549, 10 nM. The compound further returned an IC50 in test [8] of 460 nM. The Activity is reported as 10.7% with K562 [5], 56.4% in the test on K562 [6] and 32.8% in the test on K562 [7].
For the compound `COc1ccc(/C=C(/C(=O)c2cc(OC)c(OC)c(OC)c2)c2ccccc2O)cc1`, the IC50 was greater than 10000 nM in test [2] and 370 nM with K562 [1].
Take `COc1ccc(/C=C(/C(=O)c2cc(OC)c(OC)c(OC)c2)c2ccccc2O)cc1F`: the IC50 was found to be 7200 nM in test [2]; 60 nM in the test with K562 [1]; 40 nM with A2780; 60 nM with L1210; 530 nM in the test with P388; 140 nM in the test on A549. In addition, the Activity in the test on K562 [5] was 10.6%; in the test with K562 [6], 45.7%; in the test on K562 [7] it was 43.6%.
On to `COc1ccc(/C=C(/C(=O)c2cc(OC)c(OC)c(OC)c2)c2ccccc2O)cc1O[Si](C)(C)C(C)(C)C`, for which the IC50 in [2] was greater than 10000 nM; in the test on K562 [1] it was 380 nM.
Turning to `COc1ccc(C=C(C(=O)c2cc(OC)c(OC)c(OC)c2)c2ccccc2)cc1F`, in the test on K562 [1], the midpoint of inhibition, the IC50, lay at 790 nM.
Consider `COc1cc(C(=O)C(=Cc2ccccc2)c2ccccc2)cc(OC)c1OC`, for which the IC50 in the test with K562 [1] came to 6300 nM.
The same measure, in the same setting: the value for `COc1ccc(C=C(C(=O)c2cc(OC)c(OC)c(OC)c2)c2ccc(C)cc2)cc1[N+](=O)[O-]` was 2430 nM.
`COc1ccc(C=C(C(=O)c2cc(OC)c(OC)c(OC)c2)c2ccc(C)cc2)cc1` registered an IC50 in the test with K562 [1] of 760 nM.
For `COc1ccc(C(=Cc2ccc(OC)c(O)c2)C(=O)c2cc(OC)c(OC)c(OC)c2)cc1`, the 50% inhibitory concentration (IC50) in test [2] worked out at 2100 nM; with K562 [1] it was 12 nM; in the test with A2780, 10 nM; in the test on L1210, 160 nM; with P388, 20 nM; in the test on A549, 680 nM. Moreover, the Activity with K562 [5] is reported as 10.8%; in the test on K562 [6], 54.6%; with K562 [7] it was 34.6%.
In the case of `COc1cc(C(=O)C(=Cc2ccccc2)c2ccc(C)cc2)cc(OC)c1OC`, it took 2970 nM to reach half-maximal inhibition with K562 [1] (IC50).
Regarding `COc1ccc(C=C(C(=O)c2cc(OC)c(OC)c(OC)c2)c2ccc(C)cc2)cc1O`, the values for the IC50 (in [2]; in the test on K562 [1]) were 2600 nM and 32 nM, respectively.
Compound `COc1ccc(C(=Cc2ccc(OC)c([N+](=O)[O-])c2)C(=O)c2cc(OC)c(OC)c(OC)c2)cc1` registered an IC50 in the test on K562 [1] of 2660 nM.
Same read-out and setting: the value for `COc1ccc(/C=C(/C(=O)c2cc(OC)c(OC)c(OC)c2)c2ccccc2)cc1` was 20 nM.
In test [8], `COc1cc2c(c(OC)c1OC)-c1ccc(OC)c(=O)cc1[C@@H](NC(C)=O)CC2` [COLCHICINE] showed an IC50 of 2600 nM.
